The MIC is the lowest concentration found to suppress growth. In general, IC50 refers to the point on the concentration scale where inhibition reaches its midpoint. High values mean weaker potency in that assay, low ones greater potency in that assay.

In ChEMBL document CHEMBL4196207, “Medermycin-Type Naphthoquinones from the Marine-Derived Streptomyces sp. XMA39” (J Nat Prod, 2018) one finds MIC and IC50 data, which are given here for seven compounds.

In brackets after ≈: the same amount, converted by molar mass. Positions of bridges follow the written chain, without caps; N, C: chain ends. Non-standard residues stand in square brackets, D forms with d. Residues, ends and D or L forms follow the SMILES beside them. *: point of attachment. Octanoyl(6-Me) = CCC(C)CCCCC(=O)*; Dab = NCC[C@H](N)C(=O)O Where only a bound is given, the exact number is not on record here.

Test [1] concerns Escherichia coli. As to the kind of experiment: Antimicrobial activity against Escherichia coli ATCC 25922 after 12 hrs by microdilution method. In kind it is functional. The settings on record: ATCC 25922, 12 h. Put shortly: (§1)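 Broth microdilution in 96-well plates. A 10 mg/mL DMSO stock was serially diluted in microbial cell suspension, 200 μL final. Plates were incubated at 37 °C for 12 h. MIC was read as the lowest concentration completely clear against a black background. Triplicate. E. coli strain ATCC 25922; C. albicans strain not specified.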
(Broth dilution looks for growth in wells or tubes with falling amounts of substance.)

Test [2] concerns the target Rho-associated protein kinase 2 (Homo sapiens, UniProt O75116). In words: Inhibition of ROCK2 (unknown origin) using SKT S2 as substrate measured after 30 mins by HTRF assay. Put shortly:
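HTRF KinEASE format. Compound dilutions were added to a substrate/enzyme/ATP mixture and incubated 0.5 h at 37 °C. SA-XL665 and STK antibody–cryptate were then added, followed by 1 h at room temperature before HTRF read-out. Triplicate.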
(In general: Time-resolved FRET reads energy transfer from a long-lived donor to a nearby acceptor.)

Test [3] has as its system HCT-116. As to the kind of experiment: Cytotoxicity against human HCT116 cells after 72 hrs by SRB assay. In kind it is functional, cell-based. The settings on record: HCT-116, 72 h. Put shortly:
(§2)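 SRB assay. Cells were seeded 24 h, then given a range of compound concentrations for 72 h at 37 °C. Fixed with cold 10% TCA for 2 h at 4 °C, washed, stained with 0.4% SRB, rinsed with 1% acetic acid, and dye dissolved in 10 mM Tris. OD read at 515 nm. IC50 by the Reed–Muench method.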

In test [4] the test system is Candida albicans. As to the kind of experiment: Antimicrobial activity against Candida albicans after 12 hrs by microdilution method. The test is classed as functional. Put shortly:
as §1

In test [5] the test system is PC-3. In words: Cytotoxicity against human PC3 cells after 72 hrs by SRB assay. The settings on record: PC-3, 72 h. In kind it is functional, cell-based. In a few lines: as §2
In test [6] the test system is Staphylococcus aureus. In words: Antimicrobial activity against methicillin-resistant Staphylococcus aureus ATCC 43300 after 12 hrs by microdilution method. The test is classed as functional. Conditions: ATCC 43300, 12 h. Put shortly:
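Broth microdilution. Compound stock of 10 mg/mL in DMSO was serially diluted with microbial cell suspension to a series of concentrations in 96-well plates. Plates were incubated at 37 °C for 12 h. MIC is the lowest concentration that stays completely clear against a black background. Vancomycin served as positive control. Tests were run in triplicate.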

Rho-associated protein kinase 2, sequence (O75116 whole entry): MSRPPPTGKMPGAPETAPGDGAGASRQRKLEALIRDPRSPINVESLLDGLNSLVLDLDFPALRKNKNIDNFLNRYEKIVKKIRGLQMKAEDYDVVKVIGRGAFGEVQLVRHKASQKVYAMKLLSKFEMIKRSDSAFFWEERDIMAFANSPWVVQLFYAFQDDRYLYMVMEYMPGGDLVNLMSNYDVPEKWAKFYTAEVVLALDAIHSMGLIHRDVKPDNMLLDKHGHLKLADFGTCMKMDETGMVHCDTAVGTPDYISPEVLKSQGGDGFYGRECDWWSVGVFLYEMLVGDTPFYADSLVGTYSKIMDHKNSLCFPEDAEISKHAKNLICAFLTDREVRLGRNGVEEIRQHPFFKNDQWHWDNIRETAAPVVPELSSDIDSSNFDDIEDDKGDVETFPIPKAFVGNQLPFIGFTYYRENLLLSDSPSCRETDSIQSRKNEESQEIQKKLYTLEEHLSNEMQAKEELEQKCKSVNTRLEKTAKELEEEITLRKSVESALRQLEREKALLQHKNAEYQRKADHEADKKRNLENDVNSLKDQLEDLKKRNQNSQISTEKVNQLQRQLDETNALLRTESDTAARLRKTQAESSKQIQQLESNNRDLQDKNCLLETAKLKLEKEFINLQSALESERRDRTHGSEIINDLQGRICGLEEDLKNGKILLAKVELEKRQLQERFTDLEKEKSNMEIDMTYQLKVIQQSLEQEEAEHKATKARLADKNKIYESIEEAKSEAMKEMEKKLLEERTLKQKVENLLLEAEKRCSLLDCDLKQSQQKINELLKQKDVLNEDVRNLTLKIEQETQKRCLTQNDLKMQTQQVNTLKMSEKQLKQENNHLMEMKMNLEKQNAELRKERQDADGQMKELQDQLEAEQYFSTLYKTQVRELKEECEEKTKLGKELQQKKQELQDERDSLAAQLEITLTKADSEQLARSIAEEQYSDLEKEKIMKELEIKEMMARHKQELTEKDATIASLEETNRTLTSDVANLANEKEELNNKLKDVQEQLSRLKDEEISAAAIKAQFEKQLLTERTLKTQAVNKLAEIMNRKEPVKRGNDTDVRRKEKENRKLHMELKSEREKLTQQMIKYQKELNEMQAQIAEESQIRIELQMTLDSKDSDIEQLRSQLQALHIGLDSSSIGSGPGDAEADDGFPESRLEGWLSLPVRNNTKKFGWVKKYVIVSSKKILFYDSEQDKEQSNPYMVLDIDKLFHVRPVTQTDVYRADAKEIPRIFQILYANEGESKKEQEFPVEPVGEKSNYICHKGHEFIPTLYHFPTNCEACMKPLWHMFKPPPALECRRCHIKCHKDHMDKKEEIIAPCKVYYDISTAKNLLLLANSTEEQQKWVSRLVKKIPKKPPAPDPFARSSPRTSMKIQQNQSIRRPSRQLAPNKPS

Consider `COC(=O)C[C@H]1O[C@H](C)c2c(oc(=O)c3ccc([C@H]4C[C@@H](N(C)C)[C@H](O)[C@@H](C)O4)c(O)c3c2=O)[C@H]1O`, for which the MIC came to 10 µg/mL (≈ 19.8 µM) in test [1], 10 µg/mL (≈ 19.8 µM) in test [4] and 15 µg/mL (≈ 29.7 µM) in test [6]. For the same compound, the IC50 is above 20 µM in test [2], above 40 µM in test [3] and above 40 µM in test [5].
As to `C[C@H]1O[C@@H]2CC(=O)O[C@@H]2C2=C1C(=O)c1c(ccc([C@H]3C[C@@H](N(C)C)[C@H](O)[C@@H](C)O3)c1O)C2=O` [LACTOQUINOMYCIN], the MIC in test [1] amounted to 2 µg/mL (≈ 4.37 µM); in test [4] it was 5 µg/mL (≈ 10.9 µM); in test [6], 0.25 µg/mL (≈ 0.546 µM). Also, the IC50 was determined as 0.011 µM in test [2], 0.043 µM in test [3] and 0.015 µM in test [5].
On to `COC(=O)C[C@@H]1C[C@@]2(O)C(=O)c3ccc([C@H]4C[C@@H](N(C)C)[C@H](O)[C@@H](C)O4)c(O)c3C(=O)[C@]2(O)[C@@H](C)O1`, for which the results for the MIC in test [1], in test [4] and in test [6] were 5 µg/mL (≈ 9.85 µM), 9 µg/mL (≈ 17.7 µM) and 6 µg/mL (≈ 11.8 µM), respectively. Further, the IC50 was above 20 µM in test [2], 4.4 µM in test [3] and 16 µM in test [5].
As for `C[C@@H]1[C@H](O)[C@@H](C)/C=C/C=C/C=C/C=C/C=C/C=C/C=C/[C@H](O[C@@H]2O[C@H](C)[C@@H](O)[C@H](N)[C@@H]2O)C[C@@H]2O[C@](O)(C[C@@H](O)C[C@@H](O)[C@H](O)CC[C@@H](O)C[C@@H](O)CC(=O)O[C@H]1C)C[C@H](O)[C@H]2C(=O)O` [AMPHOTERICIN B], in test [4], the MIC was found to be 2 µg/mL (≈ 2.16 µM).
With `C[C@H]1O[C@@H]2CC(=O)O[C@@H]2c2oc(=O)c3ccc([C@H]4C[C@@H](N(C)C)[C@H](O)[C@@H](C)O4)c(O)c3c(=O)c21`, the results for the MIC in test [1], in test [4] and in test [6] were 8 µg/mL (≈ 16.9 µM), 7 µg/mL (≈ 14.8 µM) and 12 µg/mL (≈ 25.3 µM), respectively. The IC50 is above 20 µM in test [2], above 40 µM in test [3] and above 40 µM in test [5].
`COC(=O)C[C@H]1OC(C)=C2C(=O)c3c(ccc([C@H]4C[C@@H](N(C)C)[C@H](O)[C@@H](C)O4)c3O)C(=O)C2=C1O`: the MIC in test [1] was determined as 4 µg/mL (≈ 8.21 µM); in test [4], 6 µg/mL (≈ 12.3 µM); in test [6], 3 µg/mL (≈ 6.15 µM). Besides, the half-inhibitory concentration (IC50) turned out to be 9 µM in test [2], 2.9 µM in test [3] and 19 µM in test [5].
In turn, `CCC(C)CCCCC(=O)N[C@@H](CCN)C(=O)N[C@H](C(=O)N[C@@H](CCN)C(=O)N[C@H]1CCNC(=O)[C@H]([C@@H](C)O)NC(=O)[C@H](CCN)NC(=O)[C@H](CCN)NC(=O)[C@H](CC(C)C)NC(=O)[C@@H](Cc2ccccc2)NC(=O)[C@H](CCN)NC1=O)[C@@H](C)O` (some centres not stated) ({Octanoyl(6-Me)}-[Dab]T[Dab][Dab][Dab][dF]L[Dab][Dab]T; lactam 4-C) displayed a minimal inhibitory concentration (MIC) in test [1] of 2 µg/mL (≈ 1.66 µM).
